Tests used:
Type in all cases: cell-based, human
[1] = tested on: Hep-G2; assay: MTT cytotoxicity assay, Hep-G2; conditions: read-out: IC50 Hep-G2, cells treated for 24 h
Method in brief: (§1)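 Tumour lines and the normal liver line HL-7702 came from the Shanghai Cell Bank. Cells were cultured in RPMI 1640 or DMEM with 10% FBS and 1% streptomycin at 37 °C, 5% CO2. Cells were exposed to test compounds, and viability was read by MTT reduction to derive IC50. Cisplatin was run as reference control.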

[2] = tested on: NCI-H460; assay: MTT cytotoxicity assay, NCI-H460; conditions: read-out: IC50 NCI-H460, cells treated for 24 h
Method in brief: as §1

[3] = tested on: HL-7702; assay: MTT cytotoxicity assay, normal liver cell line HL-7702; conditions: read-out: IC50 HL-7702, cells treated for 24 h
Method in brief: as §1

[4] = tested on: T24; assay: MTT cytotoxicity assay, T24; conditions: read-out: IC50 T24, cells treated for 24 h
Method in brief: as §1

N.N.[Cl][Pt][Cl] [Cisplatin]
IC50 [1]: 19.6 ± 1.39 µM
IC50 [2]: 11.7 ± 2.26 µM
IC50 [3]: 13.4 ± 1.56 µM
IC50 [4]: 22.9 ± 0.93 µM
